The list is not random: actives were taken first. Their share in the collection is about 1.4%.
NR2E3 ag-1: agonists of human nuclear receptor NR2E3. GST-NR2E3/biotin-RetCOR TR-FRET, 1536-well. inhibition of corepressor binding, % at 4.78 µM. hit rate 0.12% among 320,000. AID 2300;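 active = percent inhibition above the cutoff of mean plus 3 SD of all tested compounds, set per screening campaign, cut at about 20% in these data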;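 note: 0% = DMSO wells and 100% = biotin wells as full block of FRET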
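System: GST-tagged NR2E3 plus biotinylated RetCOR corepressor; Amount: 1.35 nM GST-tagged NR2E3 final; Dosing: single nominal compound dose of 4.8 µM; Schedule: 5 h incubation at 4 °C; Technique: TR-FRET with europium anti-GST and streptavidin-D2, 340 nm excitation; Controls: biotin wells as high control, 0.6% DMSO wells as low control.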
PG9 binder: small molecules binding HIV-1 gp120 antibody PG9; AID 624416; TR-FRET gp120-PG9 antibody binding; inhibition, % at 6.7 µM; hit rate 0.43% among 360,000; in the data active = inhibition above about 8.5%
NR2E3 ag-2: human photoreceptor-specific nuclear receptor agonism. hit rate 0.35% among 360,000. CHO-S Gal4-NCOR/VP16-NR2E3 two-hybrid, luciferase. inhibition of corepressor binding, % at 3.98 µM. Q9Y5X4;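 active = inhibition above the mean of all tested compounds plus 3 SD, cut at about 70% in these data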;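 note: 0% = DMSO with NR2E3 transfected cells and 100% = cells lacking NR2E3 construct; higher means lower luciferase signal from less NR2E3 corepressor binding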
Rev-erbA mod: modulators of human Rev-erb alpha DNA binding; P20393; Rev-erbα–FITC-DNA binding, fluorescence polarization, 90 min; activity, % at 10 µM; hit rate 0.79% among 370,000; AID 1259318;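 active = activity above about 14%, limit read from the data; passing the limit was not always enough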;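 note: 0% = DMSO wells with 35 nM protein and 100% = DMSO wells with 750 nM protein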
Target sequence (P20393 whole entry, looked up): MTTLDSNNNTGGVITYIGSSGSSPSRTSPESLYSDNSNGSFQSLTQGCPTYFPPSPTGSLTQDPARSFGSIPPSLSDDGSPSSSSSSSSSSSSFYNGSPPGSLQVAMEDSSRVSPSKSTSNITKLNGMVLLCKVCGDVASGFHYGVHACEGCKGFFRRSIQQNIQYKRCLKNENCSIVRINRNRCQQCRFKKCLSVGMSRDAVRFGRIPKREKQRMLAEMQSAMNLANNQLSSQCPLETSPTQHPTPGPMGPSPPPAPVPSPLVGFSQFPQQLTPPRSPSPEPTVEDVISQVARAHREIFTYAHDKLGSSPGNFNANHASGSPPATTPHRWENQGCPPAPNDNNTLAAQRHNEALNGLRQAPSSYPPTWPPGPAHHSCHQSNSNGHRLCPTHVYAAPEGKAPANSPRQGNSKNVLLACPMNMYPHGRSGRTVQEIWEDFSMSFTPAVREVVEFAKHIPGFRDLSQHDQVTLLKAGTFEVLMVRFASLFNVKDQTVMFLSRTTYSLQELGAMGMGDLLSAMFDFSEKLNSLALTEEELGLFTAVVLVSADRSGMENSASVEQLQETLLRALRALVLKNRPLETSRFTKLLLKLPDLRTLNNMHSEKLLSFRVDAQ
PG9 binder conf: PG9 antibody binding, confirmed; hit rate 90% among 1,500; AID 651571; inhibition, % at 6.7 µM; TR-FRET PG9 antibody binding, biochemical; shares compounds with PG9 binder; in the data active = inhibition above about 9%
PGV04 counter: PGV04 control antibody binding, counter-screen; TR-FRET PGV04 antibody-gp120 binding, biochemical; shares compounds with PG9 binder; hit rate 95% among 1,500; inhibition, % at 6.7 µM; in the data active = inhibition above about 9.5%
PG9 bind DR: small molecules binding HIV-1 gp120 antibody PG9. shares compounds with PG9 binder. TR-FRET PG9 antibody-gp120 binding inhibition. IC50, µM. 95 tested, under 10 active; in the data active = IC50 below about 10 µM
PGV04 DR counter: counter-screen for PG9 binders: binding to control antibody PGV04; shares compounds with PG9 binder; TR-FRET binding to control antibody PGV04; IC50, µM; hit rate 20% among 95; AID 651937
PG126 binding DR: PG126 binding, dose response counter-screen. IC50, µM. TR-FRET binding to antibody PG126, counterscreen. hit rate 20% among 95. shares compounds with PG9 binder
Rev-erbA confirm: Rev-erb alpha (human) modulation, hit confirmation. activation, % at 25 µM. AID 1259319. Rev-erb alpha FITC-DNA binding, fluorescence polarization, 90 min. shares compounds with Rev-erbA mod. hit rate 61% among 3,000;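 active = activation at or above a set limit, or at least 3 SD above the negative control mean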;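 note: 0% = 35 nM protein with DMSO and 100% = 750 nM protein high control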
RORg counter: RORgamma DNA-binding activity, dose-response counter-screen; shares compounds with Rev-erbA mod; purified RORgamma protein-FITC-DNA binding, fluorescence polarization; IC50, µM; hit rate 8% among 910; AID 1259320;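 active = Compounds whose fitted half-maximal concentration for disrupting protein-DNA binding is below 10 micromolar; the record names Rev-erb in its text, so the target is in doubt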
An asterisk follows results filed as active; i = inactive; nt = no result shown. Cut-off read from the data, not from the text of the source, unless noted: active = IC50 below about 9 µM; inactive = the rest.

SMILES	NR2E3 ag-1	PG9 binder	NR2E3 ag-2	Rev-erbA mod	PG9 binder conf	PGV04 counter	Rev-erbA confirm	others
Cc1ccccc1CN1[C@@H](C)[C@H](c2ccccc2)Oc2cccc(NCC(C)C)c2S1(=O)=O	nt	1	nt	-1	nt	nt	nt
Cc1sc2nc(SCC(=O)NCc3ccco3)n(-c3ccccc3)c(=O)c2c1C	1	51*	-10	102*	58*	75*	85*
COc1ccc(-n2ncc3c(NCc4ccc5c(c4)OCO5)ncnc32)cc1	-3	16*	-50	25*	6	9	-3
CN(C(=O)c1ccc(NC(=O)Cc2ccc(NC(=O)C3CCN(C(=O)C4CCCC4)CC3)cc2)cc1)C1CCCC1	nt	-1	-36	12	nt	nt	nt
Cc1nnc(NC(=O)CSc2nnc(-c3ccco3)o2)s1	4	nt	-30	nt	nt	nt	nt
COc1ccc(Cc2nnc(NC(=O)c3ccc(Cl)c([N+](=O)[O-])c3)s2)cc1	0	0	0	-3	nt	nt	nt
CCOC(=O)c1cc2sc(C)cc2n1CC(=O)NCc1ccc(F)cc1	2	59*	-19	27*	49*	75*	11
COc1ccccc1-c1n[nH]c(=S)o1	5	18*	-7	-6	13*	24*	nt
Cc1sc2nc(Cc3ccccc3)[nH]c(=O)c2c1-c1ccccc1	14	35*	7	70*	44*	65*	87*	RORg counter=i
O=C(COC(=O)CNC(=O)C1CCCCC1)Nc1ccc(F)c([N+](=O)[O-])c1	nt	-1	-4	-3	nt	nt	nt
N#Cc1c(N)nc(N2CCCC2)c(C#N)c1-c1ccc(Cl)cc1	1	25*	-8	146*	19*	28*	106*	RORg counter=>40
Cc1coc2c(C)c3oc(=O)c4c(c3cc12)CCCC4	1	0	-10	16	nt	nt	nt
CCOC(=O)c1ccc(NC(=O)C2CC(O)CN2S(=O)(=O)c2ccc(C)cc2)cc1 (centres undefined)	nt	1	2	21*	nt	nt	1
c1ccc2c(-c3cnc4cccnn34)cncc2c1	nt	1	7	1	nt	nt	nt
COc1cc2c(cc1NC(=O)CN1CCN(S(=O)(=O)c3ccc(C)cc3)CC1)oc1ccccc12	5	-1	12	27*	nt	nt	19*
COc1ccc(OCCSc2nc3ccccc3c(=O)[nH]2)cc1	0	58*	-2	29*	53*	66*	21*
c1ccc(-c2noc(-c3ccncc3)n2)nc1	4	-2	-117	-2	nt	nt	nt
Cc1ccc(C(=O)Nc2nc3ccc(S(C)(=O)=O)cc3s2)cc1C	0	21*	-7	26*	32*	51*	21*
CCC1(C)Cc2ccccc2-c2nc[nH]c(=O)c21 (centres undefined)	-1	-1	-4	-5	nt	nt	nt
CCCOc1ccc(C2C(C(=O)c3ccco3)=C(O)C(=O)N2CCCn2ccnc2)cc1OC (centres undefined)	nt	-1	-12	0	nt	nt	nt
COc1cccc(-c2cnc(C(O)c3ccccc3)[nH]2)c1 (centres undefined)	nt	0	-28	8	nt	nt	nt
COc1ccc(C(=O)Nc2nc3ccc(S(C)(=O)=O)cc3s2)cc1OC	1	22*	-6	30*	28*	40*	25*
O=C(COc1ccc(Br)cc1Br)NC(=S)Nc1cccc(CO)c1	0	-3	-12	4	nt	nt	nt
CCOc1ccc(-c2nn3c(-c4ccccc4)nnc3s2)cc1	1	0	-7	-10	nt	nt	nt
O=C(C1=C(O)C(=O)N(CCc2ccccc2)C1c1cccs1)c1ccco1 (centres undefined)	10	3	4	-2	nt	nt	nt
SMILES	NR2E3 ag-1	PG9 binder	NR2E3 ag-2	Rev-erbA mod	PG9 binder conf	PGV04 counter	Rev-erbA confirm	others
O=C(Cn1cnc2sc(-c3ccccc3)cc2c1=O)NCCc1ccccc1	-3	9.1*	-3	65*	40*	60*	28*
Cn1c2ccccc2n2c(=O)cc(-c3ccccc3)c(C#N)c12	2	9.7*	-24	44*	16*	20*	21*
CC[C@]12c3[nH]c4ccc(OC)cc4c3CCN1C(=O)C(CC(=O)NCc1ccco1)C[C@@H]2C(=O)N1CCN(C(=O)c2ccco2)CC1 (some centres undefined)	nt	1	-36	2	nt	nt	nt
CCCN(CCC)CCNS(=O)(=O)c1ccc2c(c1)CCN2C(=O)C1CCC1	1	-1	1	7	nt	nt	nt
CCCc1cc(=O)oc2cc(C)cc(OCc3nn[nH]n3)c12	3	0	6	0	nt	nt	nt
COc1ccc(-n2nc(C(=O)NCC(=O)Nc3ccc(F)cc3)c3ccccc3c2=O)cc1	5	11*	-10	39*	17*	25*	8
Cc1cccc(/C=C/c2onc(C)c2S(=O)(=O)N2CCC(C(=O)NC(C)C)CC2)c1	1	-1	-9	-6	nt	nt	nt
COc1cc(OC)cc(-c2c(Sc3ccccc3)c3cc(-c4cnc(OC)nc4)ccc3n2C)c1	nt	1	-21	-1	nt	nt	nt
COc1ccc(-c2cc(-c3cccnc3)c(C#N)c(N)n2)cc1	2	1	-29	40*	nt	nt	36*	RORg counter=>40
Cn1ccsc1=NC(=O)c1ccccc1F	0	1	-19	-1	nt	nt	nt
CCC(C)n1c(=O)c(C(=O)Nc2ccccc2S(N)(=O)=O)c(O)c2ccccc21 (centres undefined)	0	14*	-58	54*	14*	23*	31*
O=C(Cn1c(=S)[nH]c2ccccc2c1=O)N1CCc2ccccc2C1	-3	32*	-11	35*	33*	51*	23*
CC(=O)c1cccc(Nc2nc(-c3ccccc3)nc3ccccc23)c1	3	36*	-1	26*	12*	22*	8
COc1ccc(Br)cc1-c1nc2c(c(=O)[nH]c(=O)n2Cc2ccccc2)n1C	1	45*	-19	92*	69*	20*	52*	PG9 bind DR=9.5*;PGV04 DR counter=5.1*;PG126 binding DR=5.7*;RORg counter=>40
Cc1nc(SCC(=O)Nc2cc(C(N)=O)cc(C(N)=O)c2)c2c(C)c(C)sc2n1	14	11*	-67	8	18*	36*	nt

Source: PubChem BioAssay
